The text below walks through data of ChEMBL document CHEMBL4342528, “Discovery of a First-in-Class Protein Arginine Methyltransferase 6 (PRMT6) Covalent Inhibitor” (J Med Chem, 2020).

Data set [1] deals with T1, Protein arginine N-methyltransferase 6 (Homo sapiens, UniProt Q96LA8). Description: Inhibition of human PRMT6 using [3H]SAM as donor and [3H]methylated biotin-labeled peptide as substrate by scintillation proximity assay. The method in brief: (§1)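 Compound titrated into the reaction; 1 h enzyme–compound preincubation stated for PRMT6. Methylated peptide captured on streptavidin/scintillant-coated plates and counted (cpm). IC50 from concentration–response, triplicate, mean ± SD.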
Target sequence in this assay (Q96LA8 whole entry): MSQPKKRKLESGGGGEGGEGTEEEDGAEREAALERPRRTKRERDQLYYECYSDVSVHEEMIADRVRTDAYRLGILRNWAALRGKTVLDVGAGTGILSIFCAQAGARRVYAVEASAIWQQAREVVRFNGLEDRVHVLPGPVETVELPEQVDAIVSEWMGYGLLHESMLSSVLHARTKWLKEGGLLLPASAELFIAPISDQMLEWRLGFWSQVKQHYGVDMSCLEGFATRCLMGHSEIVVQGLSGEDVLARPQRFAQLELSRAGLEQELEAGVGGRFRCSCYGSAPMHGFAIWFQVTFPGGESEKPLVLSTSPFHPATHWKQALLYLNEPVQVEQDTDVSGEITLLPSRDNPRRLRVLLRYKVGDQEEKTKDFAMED

In data set [2] the target is T1, Protein arginine N-methyltransferase 6. As to the kind of experiment: Inhibition of human PRMT6 assessed as Kinact/Ki ratio pre-incubated for 1 to 30 mins using [3H]SAM as donor and [3H]methylated biotin-labeled peptide as substrate by scintillation proximity assay. A general note: SPA uses beads or plates that emit light when radiolabelled molecules are held near them.
Target sequence in this assay (Q96LA8 whole entry, looked up): as the sequence (Q96LA8 whole entry) above

The target in data set [3] is T2, Histone-arginine methyltransferase CARM1 (Homo sapiens, UniProt Q86X55).
T2 sequence (Q86X55 whole entry): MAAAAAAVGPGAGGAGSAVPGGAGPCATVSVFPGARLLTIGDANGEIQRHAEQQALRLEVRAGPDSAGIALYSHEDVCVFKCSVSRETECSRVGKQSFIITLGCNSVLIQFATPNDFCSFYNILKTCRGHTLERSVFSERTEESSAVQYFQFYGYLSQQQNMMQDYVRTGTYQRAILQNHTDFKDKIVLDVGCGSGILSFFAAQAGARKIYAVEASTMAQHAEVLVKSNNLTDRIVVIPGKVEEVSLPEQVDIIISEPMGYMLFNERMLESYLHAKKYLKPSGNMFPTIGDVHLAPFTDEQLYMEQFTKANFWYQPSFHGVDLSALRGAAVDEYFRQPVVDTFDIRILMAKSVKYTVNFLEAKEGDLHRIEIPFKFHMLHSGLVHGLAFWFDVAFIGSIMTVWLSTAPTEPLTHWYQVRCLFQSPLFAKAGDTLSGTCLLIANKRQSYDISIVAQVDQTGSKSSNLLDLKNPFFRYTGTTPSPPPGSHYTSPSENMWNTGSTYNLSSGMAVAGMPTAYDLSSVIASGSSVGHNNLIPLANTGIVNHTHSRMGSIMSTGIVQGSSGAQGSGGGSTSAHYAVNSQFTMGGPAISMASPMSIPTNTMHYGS
As to the kind of experiment: Inhibition of human PRMT4 using [3H]SAM as donor and [3H]methylated biotin-labeled peptide as substrate by scintillation proximity assay. The method in brief:
as §1

The species entered for data set [4] is Homo sapiens. Description: Selectivity index, ratio of IC50 for human PRMT1 to IC50 for human PRMT6.
Data set [5] addresses Protein arginine N-methyltransferase 1 (Homo sapiens, UniProt Q99873). As to the kind of experiment: Inhibition of PRMT1 in human MCF7 cells assessed as reduction in H4R3me2a levels incubated for 2 days by fluorescence based assay. It is filed as cell-based. The method in brief: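 MCF7 cells with endogenous PRMT1 were treated with compound for 2 days, with MS023 (1 μM) as positive control. The H4R3me2a fluorescence signal was normalized to H4 and fitted nonlinearly to give IC50.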

Data set [6] concerns the target Protein arginine N-methyltransferase 3 (Homo sapiens, UniProt O60678). Description: Inhibition of PRMT3 (unknown origin) expressed in HEK293T cells were co-transfected with GFP-tagged histone H4 peptide assessed as reduction in H4R3 arginine asymmetric dimethylation at 0.2 to 20 uM incubated for 20 hrs. It is filed as cell-based.
Data set [7] deals with T3, Histone-arginine methyltransferase CARM1 (Homo sapiens) (UniProt Q86X55).
T3 sequence (whole entry): T2 sequence (Q86X55 whole entry)
As to the kind of experiment: Inhibition of PRMT4 in human MCF7 cells assessed as reduction in BAF155 asymmetric dimethylation at 0.2 to 20 uM incubated for 2 days. Type of data set: cell-based.

Data set [8] concerns PNT2. Description: Toxicity in human PNT2 cells assessed as reduction in cell viability up to 20 uM incubated for 3 days by CCK8 assay. Type of data set: cell-based. The conditions noted are these: pnt2, 72 h. The method in brief: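 Cells seeded 1×10^4 per well in triplicate, treated after 24 h with serial dilutions from 20 μM for 3 days; CCK-8 (WST-8) added, 4 h at 37 °C, absorbance at 450 nm; mean ± SD of three replicate experiments.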

Data set [9] addresses T3, Histone-arginine methyltransferase CARM1 (Homo sapiens). Description: Inhibition of PRMT4 (unknown origin) assessed as reduction in incorporation of [3H]-labeled methyl group into biotinylated substrate using [3H-SAM] at 10 uM incubated for 1 hr by scintillation proximity assay. The method in brief: (§2)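 Panel of 33 methyltransferases (22 PKMTs, 3 DNMTs, 8 PRMTs), each tested at 10 and 50 μM compound. Activity was read as ³H-methyl transfer from ³H-SAM in a radiometric assay done as previously described.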

Data set [10] deals with Protein arginine N-methyltransferase 8 (Homo sapiens, UniProt Q9NR22). As to the kind of experiment: Inhibition of PRMT8 (unknown origin) assessed as reduction in incorporation of [3H]-labeled methyl group into biotinylated substrate using [3H-SAM] at 10 uM incubated for 1 hr by scintillation proximity assay. The method in brief: as §2
Protein arginine N-methyltransferase 8, sequence (Q9NR22 2-394 limits assumed): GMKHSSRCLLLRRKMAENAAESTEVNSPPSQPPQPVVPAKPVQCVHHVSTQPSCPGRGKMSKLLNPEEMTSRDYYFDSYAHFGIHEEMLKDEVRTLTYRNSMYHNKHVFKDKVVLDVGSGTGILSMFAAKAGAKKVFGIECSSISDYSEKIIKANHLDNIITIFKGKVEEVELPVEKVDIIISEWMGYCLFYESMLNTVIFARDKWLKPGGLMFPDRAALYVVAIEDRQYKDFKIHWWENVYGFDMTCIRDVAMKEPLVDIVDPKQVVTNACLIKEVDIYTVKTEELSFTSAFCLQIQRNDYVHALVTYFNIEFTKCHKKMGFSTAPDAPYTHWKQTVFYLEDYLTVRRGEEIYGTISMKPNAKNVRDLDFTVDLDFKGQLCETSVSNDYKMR
In data set [11] the target is Histone-lysine N-methyltransferase EHMT2 (Homo sapiens) (UniProt Q96KQ7). Description: Inhibition of G9a (unknown origin) assessed as reduction in incorporation of [3H]-labeled methyl group into biotinylated substrate using [3H-SAM] at 10 uM incubated for 1 hr by scintillation proximity assay. The procedure, abridged:
as §2

For data set [12], the target named is Histone-lysine N-methyltransferase SUV39H2 (Homo sapiens) (UniProt Q9H5I1). As to the kind of experiment: Inhibition of SUV39H2 (unknown origin) assessed as reduction in incorporation of [3H]-labeled methyl group into biotinylated substrate using [3H-SAM] at 10 uM incubated for 1 hr by scintillation proximity assay.
Histone-lysine N-methyltransferase SUV39H2 (Homo sapiens), sequence (Q9H5I1 whole entry): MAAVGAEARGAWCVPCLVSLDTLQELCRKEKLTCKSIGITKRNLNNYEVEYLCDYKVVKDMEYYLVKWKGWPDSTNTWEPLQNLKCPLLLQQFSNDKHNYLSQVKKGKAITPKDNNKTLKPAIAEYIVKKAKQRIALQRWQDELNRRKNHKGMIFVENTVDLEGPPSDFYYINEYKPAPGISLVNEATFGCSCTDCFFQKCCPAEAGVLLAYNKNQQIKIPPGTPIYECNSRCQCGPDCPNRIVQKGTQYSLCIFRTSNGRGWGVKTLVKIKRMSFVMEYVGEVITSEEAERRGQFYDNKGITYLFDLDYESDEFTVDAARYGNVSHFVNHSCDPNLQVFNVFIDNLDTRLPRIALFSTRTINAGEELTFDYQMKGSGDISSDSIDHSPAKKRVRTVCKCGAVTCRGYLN
Data set [13] concerns the target Histone-lysine N-methyltransferase 2C (Homo sapiens) (UniProt Q8NEZ4). Description: Inhibition of MLL3 (unknown origin) assessed as reduction in incorporation of [3H]-labeled methyl group into biotinylated substrate using [3H-SAM] at 10 uM incubated for 1 hr by scintillation proximity assay. The procedure, abridged:
as §2

Data set [14] has as its target Histone-lysine N-methyltransferase KMT5B (Homo sapiens) (UniProt Q4FZB7). Description: Inhibition of SUV420H1 (unknown origin) assessed as reduction in incorporation of [3H]-labeled methyl group into biotinylated substrate using [3H-SAM] at 10 uM incubated for 1 hr by scintillation proximity assay.
Data set [15] deals with Histone-lysine N-methyltransferase KMT5C (Homo sapiens) (UniProt Q86Y97). As to the kind of experiment: Inhibition of SUV420H2 (unknown origin) assessed as reduction in incorporation of [3H]-labeled methyl group into biotinylated substrate using [3H-SAM] at 10 uM incubated for 1 hr by scintillation proximity assay.
Histone-lysine N-methyltransferase KMT5C (Homo sapiens), sequence (Q86Y97 whole entry, looked up): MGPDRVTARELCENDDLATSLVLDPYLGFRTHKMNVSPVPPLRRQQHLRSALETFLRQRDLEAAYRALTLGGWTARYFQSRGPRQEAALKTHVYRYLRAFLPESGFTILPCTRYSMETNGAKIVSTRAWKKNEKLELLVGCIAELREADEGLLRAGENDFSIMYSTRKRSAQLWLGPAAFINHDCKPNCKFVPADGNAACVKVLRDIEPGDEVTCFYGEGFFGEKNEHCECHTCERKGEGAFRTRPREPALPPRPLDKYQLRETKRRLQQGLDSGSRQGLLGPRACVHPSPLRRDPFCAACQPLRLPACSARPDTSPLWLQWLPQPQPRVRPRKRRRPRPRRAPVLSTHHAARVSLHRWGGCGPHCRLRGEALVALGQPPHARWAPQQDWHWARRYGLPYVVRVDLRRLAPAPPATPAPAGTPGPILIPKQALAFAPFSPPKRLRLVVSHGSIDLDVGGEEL
Data set [16] addresses RNA 5'-monophosphate methyltransferase (Homo sapiens) (UniProt Q7Z5W3). As to the kind of experiment: Inhibition of BCDIN3D (unknown origin) assessed as reduction in incorporation of [3H]-labeled methyl group into biotinylated substrate using [3H-SAM] at 10 uM incubated for 1 hr by scintillation proximity assay.
The target of data set [17] is Histone-lysine N-methyltransferase NSD2 (Homo sapiens) (UniProt O96028). As to the kind of experiment: Inhibition of NSD2 (unknown origin) at 10 uM using [3H-SAM] and nucleosome as substrate incubated for 1 hr by scintillation proximity assay. The procedure, abridged:
as §2

The target in data set [18] is Protein arginine N-methyltransferase 7 (Homo sapiens) (UniProt Q9NVM4). Description: Inhibition of PRMT7 (unknown origin) at 50 uM assessed as reduction in incorporation of [3H]-labeled methyl group into biotinylated substrate using [3H-SAM] at 50 uM incubated for 1 hr by scintillation proximity assay relative to control. The procedure, abridged:
as §2

Active and inactive are the calls of the source. The calls are words filed in the database; no cut-off is given here.

Histone-lysine N-methyltransferase NSD2 (Homo sapiens), sequence (O96028 whole entry): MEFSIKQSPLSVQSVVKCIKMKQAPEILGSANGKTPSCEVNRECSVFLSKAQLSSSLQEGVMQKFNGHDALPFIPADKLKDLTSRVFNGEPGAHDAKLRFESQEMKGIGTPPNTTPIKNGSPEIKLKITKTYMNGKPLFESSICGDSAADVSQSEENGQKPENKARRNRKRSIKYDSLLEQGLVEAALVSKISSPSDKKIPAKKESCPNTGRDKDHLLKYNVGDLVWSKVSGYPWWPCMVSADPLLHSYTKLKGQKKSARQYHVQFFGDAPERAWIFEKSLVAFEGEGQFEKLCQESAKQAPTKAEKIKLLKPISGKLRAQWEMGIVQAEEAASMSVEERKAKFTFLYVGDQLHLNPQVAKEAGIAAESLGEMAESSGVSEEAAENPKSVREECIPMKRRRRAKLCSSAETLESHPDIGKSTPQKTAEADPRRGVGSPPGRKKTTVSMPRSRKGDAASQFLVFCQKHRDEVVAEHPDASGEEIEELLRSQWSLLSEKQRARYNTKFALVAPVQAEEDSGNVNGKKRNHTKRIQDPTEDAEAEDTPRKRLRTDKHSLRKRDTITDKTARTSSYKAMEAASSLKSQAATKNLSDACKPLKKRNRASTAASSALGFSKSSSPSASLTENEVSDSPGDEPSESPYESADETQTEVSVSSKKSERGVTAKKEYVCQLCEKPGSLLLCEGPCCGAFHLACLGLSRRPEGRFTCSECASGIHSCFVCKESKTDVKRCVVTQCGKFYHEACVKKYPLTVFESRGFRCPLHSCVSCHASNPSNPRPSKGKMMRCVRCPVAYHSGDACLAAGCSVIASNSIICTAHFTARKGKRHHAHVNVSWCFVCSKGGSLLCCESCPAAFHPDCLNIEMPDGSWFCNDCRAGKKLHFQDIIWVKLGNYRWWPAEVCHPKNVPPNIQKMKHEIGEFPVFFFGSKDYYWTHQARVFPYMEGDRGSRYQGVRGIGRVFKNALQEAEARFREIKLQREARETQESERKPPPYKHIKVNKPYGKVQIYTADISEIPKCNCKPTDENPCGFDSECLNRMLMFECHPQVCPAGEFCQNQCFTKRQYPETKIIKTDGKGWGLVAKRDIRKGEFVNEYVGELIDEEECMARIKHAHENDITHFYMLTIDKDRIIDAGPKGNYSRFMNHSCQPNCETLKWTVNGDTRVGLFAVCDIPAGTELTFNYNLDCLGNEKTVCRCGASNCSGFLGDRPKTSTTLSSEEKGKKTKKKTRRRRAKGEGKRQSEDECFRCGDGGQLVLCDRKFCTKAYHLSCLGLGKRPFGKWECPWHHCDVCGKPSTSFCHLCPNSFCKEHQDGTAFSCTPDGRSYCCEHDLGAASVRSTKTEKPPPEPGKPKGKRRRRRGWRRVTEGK
Protein arginine N-methyltransferase 3, sequence (O60678 2-531 limits assumed): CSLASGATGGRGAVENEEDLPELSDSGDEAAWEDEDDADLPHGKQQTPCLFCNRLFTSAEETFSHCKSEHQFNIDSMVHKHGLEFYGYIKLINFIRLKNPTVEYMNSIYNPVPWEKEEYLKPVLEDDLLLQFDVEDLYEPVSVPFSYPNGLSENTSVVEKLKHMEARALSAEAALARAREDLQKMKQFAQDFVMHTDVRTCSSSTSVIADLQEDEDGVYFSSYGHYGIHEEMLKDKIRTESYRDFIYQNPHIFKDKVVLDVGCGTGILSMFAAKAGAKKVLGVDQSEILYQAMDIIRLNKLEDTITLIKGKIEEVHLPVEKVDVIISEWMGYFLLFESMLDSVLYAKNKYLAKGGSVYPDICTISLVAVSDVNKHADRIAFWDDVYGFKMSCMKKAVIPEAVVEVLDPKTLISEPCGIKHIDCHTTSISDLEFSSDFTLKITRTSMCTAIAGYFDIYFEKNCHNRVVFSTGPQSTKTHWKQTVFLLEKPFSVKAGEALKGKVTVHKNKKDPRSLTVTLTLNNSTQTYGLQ
Protein arginine N-methyltransferase 7 (Homo sapiens), sequence (Q9NVM4 whole entry): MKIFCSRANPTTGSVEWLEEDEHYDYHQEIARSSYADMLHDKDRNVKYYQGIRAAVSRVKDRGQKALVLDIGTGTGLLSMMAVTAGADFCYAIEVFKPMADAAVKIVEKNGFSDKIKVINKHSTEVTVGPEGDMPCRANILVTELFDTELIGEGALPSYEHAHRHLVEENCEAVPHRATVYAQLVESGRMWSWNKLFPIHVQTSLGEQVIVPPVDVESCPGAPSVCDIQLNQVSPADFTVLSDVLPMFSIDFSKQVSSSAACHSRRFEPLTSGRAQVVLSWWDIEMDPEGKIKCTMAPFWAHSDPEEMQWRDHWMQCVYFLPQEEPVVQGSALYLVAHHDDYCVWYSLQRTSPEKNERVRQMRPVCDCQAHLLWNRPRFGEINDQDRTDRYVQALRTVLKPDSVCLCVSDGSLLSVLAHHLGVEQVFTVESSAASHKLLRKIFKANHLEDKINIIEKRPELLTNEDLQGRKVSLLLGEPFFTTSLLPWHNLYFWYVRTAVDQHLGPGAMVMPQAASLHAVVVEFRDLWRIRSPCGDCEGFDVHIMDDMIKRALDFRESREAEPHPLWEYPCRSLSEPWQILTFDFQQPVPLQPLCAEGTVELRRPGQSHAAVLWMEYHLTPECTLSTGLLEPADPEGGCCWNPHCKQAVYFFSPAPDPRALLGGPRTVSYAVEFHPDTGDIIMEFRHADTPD
RNA 5'-monophosphate methyltransferase (Homo sapiens), sequence (Q7Z5W3 whole entry): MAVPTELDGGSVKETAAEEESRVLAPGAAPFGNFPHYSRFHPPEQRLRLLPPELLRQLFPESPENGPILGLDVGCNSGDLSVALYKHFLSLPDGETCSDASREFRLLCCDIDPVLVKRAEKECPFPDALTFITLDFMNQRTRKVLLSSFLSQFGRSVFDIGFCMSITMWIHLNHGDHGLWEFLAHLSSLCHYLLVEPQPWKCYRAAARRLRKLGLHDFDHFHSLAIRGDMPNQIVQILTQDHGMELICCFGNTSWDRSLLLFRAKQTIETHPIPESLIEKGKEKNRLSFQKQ

As usually defined, the inhibition is the change of the read-out against control, counted positive when it falls. Consider `C=CC(=O)Nc1cccc(-c2c[nH]cc2CN(C)CCN)c1`, for which the IC50 in data set [1] (read-out: IC50) was 18 nM; in data set [1] (read-out: pIC50 (converted)), 15.8 nM; in [3], 480 nM; in data set [5], 5.6 µM. Moreover, the Ratio in data set [2] is 8.3 ×10⁴ /M/s. Also, in data set [4], the Ratio IC50 is 6. The inhibition result in data set [5] is “Dose-dependent effect”; in [9], over 90%; in data set [10], over 90%; in data set [18] it was over 50%. For the same molecule, the inhibition entry in [6], in data set [7], in data set [11], in data set [12], in data set [13] and in data set [14] was “inactive” throughout. The inhibition entry in data set [15], in data set [16] and in [17] was “inactive” each time. Also, the Activity result in [8] was “Non-Toxic”.
